Assay results as given in ChEMBL document CHEMBL2434928, “New derivatives of salicylamides: Preparation and antimicrobial activity against various bacterial species” (2013).
In brackets after ≈: the same amount, converted by molar mass.

Legend:
Type in all cases: functional
Pasteurella multocida = experiment: Antimicrobial activity against Pasteurella multocida clinical isolate after 24 hrs by broth microdilution method
Procedure, shortened: (§1)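 Broth microdilution MIC in Mueller–Hinton broth, per modified NCCLS guidelines. Strains were grown on nutrient agar with 5% ovine blood. Colonies were suspended in PBS (pH 7.2–7.3), adjusted to 0.5 McFarland, then diluted 1:20 in MH broth. Compounds were in DMSO, ≤2.5% final. Drug-free, sterility and DMSO controls were included.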

Clostridium perfringens = experiment: Antimicrobial activity against Clostridium perfringens CNCTC 5770 after 24 hrs by broth microdilution method; conditions: CNCTC 5770, 24 h
Procedure, shortened: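 Colonies grown on blood agar (nutrient agar, 5% ovine blood) were suspended in PBS pH 7.2–7.3, set to 0.5 McFarland, and diluted 1:20 in MH broth for the final inoculum. Compounds were in DMSO (≤2.5% final), tested by NCCLS-modified microdilution with drug-free, sterility and DMSO controls.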

Staphylococcus aureus [1] = experiment: Antimicrobial activity against methicillin-resistant Staphylococcus aureus 3202 after 24 hrs by broth microdilution method; conditions: Staphylococcus aureus, 3202, 24 h
Procedure, shortened: (§2)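 Colonies grown on nutrient agar with 5% ovine blood were suspended in PBS (pH 7.2–7.3), adjusted to 0.5 McFarland, and diluted 1:20 in Mueller–Hinton broth. Compounds were dissolved in DMSO (final ≤2.5%) and tested by NCCLS-modified broth microdilution with drug-free, sterility and broth+DMSO controls.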

Staphylococcus aureus [2] = experiment: Antimicrobial activity against methicillin-resistant Staphylococcus aureus 630 after 24 hrs by broth microdilution method; conditions: Staphylococcus aureus, 630, 24 h; procedure, shortened: as §2
Staphylococcus aureus [3] = experiment: Antimicrobial activity against methicillin-resistant Staphylococcus aureus 63718 after 24 hrs by broth microdilution method; conditions: Staphylococcus aureus, 63718, 24 h; procedure, shortened: as §2
Bacillus cereus = experiment: Antimicrobial activity against Bacillus cereus ATCC 14579 after 24 hrs by broth microdilution method; conditions: ATCC 14579, 24 h; procedure, shortened: as §1
Staphylococcus aureus [4] = experiment: Antimicrobial activity against Staphylococcus aureus ATCC 29213 after 24 hrs by broth microdilution method; conditions: ATCC 29213, 24 h; procedure, shortened: as §1
Mycobacterium kansasii = experiment: Antimycobacterial activity against Mycobacterium kansasii DSM 44162 after 7 days; conditions: DSM 44162, 168 h
Procedure, shortened: (§3)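 MIC by broth microdilution in Middlebrook 7H9 with ADC enrichment. Compounds were dissolved in DMSO. Inoculum: colonies in sterile water adjusted to 0.5 McFarland, then diluted 1:1000 in sterile water. Drug-free, sterility and medium+DMSO controls were included. Wells were read visually after static incubation in the dark.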

Mycobacterium marinum = experiment: Antimycobacterial activity against Mycobacterium marinum CAMP 5644 after 21 days; conditions: CAMP 5644, 504 h; procedure, shortened: as §3
[5] = system: Mycolicibacterium smegmatis; experiment: Antimycobacterial activity against Mycobacterium smegmatis ATCC 700084 after 3 days; conditions: ATCC 700084, 72 h
Procedure, shortened: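 Middlebrook 7H9 plus ADC broth microdilution MIC, with compounds in DMSO. Colonies were suspended in sterile water to 0.5 McFarland, then diluted 1:1000 in sterile water. Drug-free, sterility and DMSO controls were included. The visual read followed 3 days of static aerobic incubation at 37 °C in darkness.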

Row | Structure (SMILES) | MIC (Pasteurella multocida) [µM] | MIC (Clostridium perfringens) [µM] | MIC (Staphylococcus aureus [1]) [µM] | MIC (Staphylococcus aureus [2]) [µM] | MIC (Staphylococcus aureus [3]) [µM] | MIC (Bacillus cereus) [µM] | MIC (Staphylococcus aureus [4]) [µM] | MIC (Mycobacterium kansasii) [µM] | MIC (Mycobacterium marinum) [µM] | MIC [5] [µM]
1 | O=C(Nc1ccc(Cl)c(Cl)c1)c1cc(Cl)ccc1O | 0.19 (≈ 0.0601 µg/mL) | 0.03 (≈ 0.0095 µg/mL) | 0.77 (≈ 0.244 µg/mL) | 0.77 (≈ 0.244 µg/mL) | 0.77 (≈ 0.244 µg/mL) | 0.09 (≈ 0.0285 µg/mL) | 0.79 (≈ 0.25 µg/mL) |  |  | 
2 | O=C(Nc1ccccc1)c1cc(Cl)ccc1O | 1.01 (≈ 0.25 µg/mL) | > 1030 | 16.1 (≈ 4 µg/mL) | 16.1 (≈ 4 µg/mL) | 32.3 (≈ 8 µg/mL) | 32.3 (≈ 8 µg/mL) | 16.1 (≈ 4 µg/mL) | 16.1 (≈ 4 µg/mL) | 64.6 (≈ 16 µg/mL) | 64.6 (≈ 16 µg/mL)
3 | O=C(Nc1ccc(Cl)c(Cl)c1)c1ccc(Cl)cc1O | 0.2 (≈ 0.0633 µg/mL) | 0.2 (≈ 0.0633 µg/mL) | 0.05 (≈ 0.0158 µg/mL) | 0.03 (≈ 0.0095 µg/mL) | 0.05 (≈ 0.0158 µg/mL) | ≤ 0.03 | 0.03 (≈ 0.0095 µg/mL) | 3.16 (≈ 1 µg/mL) | 3.16 (≈ 1 µg/mL) | 12.6 (≈ 4 µg/mL)
4 | O=C(Nc1ccc([N+](=O)[O-])cc1)c1cc(Cl)ccc1O | 0.03 (≈ 0.00878 µg/mL) | 1.71 (≈ 0.5 µg/mL) | 1.71 (≈ 0.5 µg/mL) | 0.85 (≈ 0.249 µg/mL) | 1.71 (≈ 0.5 µg/mL) | 0.85 (≈ 0.249 µg/mL) | 0.85 (≈ 0.249 µg/mL) | ≤ 0.43 | 3.42 (≈ 1 µg/mL) | 13.7 (≈ 4 µg/mL)
5 | O=C(Nc1ccc(Cl)cc1)c1cc(Cl)ccc1O | 3.54 (≈ 0.999 µg/mL) | 14.2 (≈ 4 µg/mL) | 56.7 (≈ 16 µg/mL) | 28.4 (≈ 8 µg/mL) | 56.7 (≈ 16 µg/mL) | 14.2 (≈ 4 µg/mL) | 28.4 (≈ 8 µg/mL) | 7.08 (≈ 2 µg/mL) | 7.08 (≈ 2 µg/mL) | 28.4 (≈ 8 µg/mL)
6 | O=C(Nc1ccc(Br)cc1)c1cc(Cl)ccc1O | 0.19 (≈ 0.062 µg/mL) | 3.06 (≈ 0.999 µg/mL) | 0.76 (≈ 0.248 µg/mL) | 0.76 (≈ 0.248 µg/mL) | 0.76 (≈ 0.248 µg/mL) | 0.38 (≈ 0.124 µg/mL) | 0.76 (≈ 0.248 µg/mL) | 6.12 (≈ 2 µg/mL) | 12.2 (≈ 4 µg/mL) | 24.5 (≈ 8 µg/mL)
7 | O=C(Nc1ccc(C(F)(F)F)cc1)c1cc(Cl)ccc1O | 0.2 (≈ 0.0631 µg/mL) | 1.58 (≈ 0.499 µg/mL) | 0.2 (≈ 0.0631 µg/mL) | 0.2 (≈ 0.0631 µg/mL) | 0.1 (≈ 0.0316 µg/mL) | 0.1 (≈ 0.0316 µg/mL) | 0.03 (≈ 0.00947 µg/mL) | 1.58 (≈ 0.499 µg/mL) | ≤ 0.4 | 12.7 (≈ 4 µg/mL)
8 | COc1ccc(NC(=O)c2cc(Cl)ccc2O)cc1 | 28.8 (≈ 8 µg/mL) | > 921 | > 921 | > 921 | > 921 | > 921 | > 921 |  |  | 
9 | COc1ccc(NC(=O)[C@@H](NC(=O)c2cc(Cl)ccc2O)C(C)C)cc1 | > 679 | > 679 | > 679 | > 679 | > 679 | > 679 | > 679 |  |  | 
10 | Cc1ccc(NC(=O)[C@H](C)NC(=O)c2cc(Cl)ccc2O)cc1 | > 769 | > 769 | > 769 | > 769 | > 769 | > 769 | > 769 |  |  | 
11 | CC(C)[C@H](NC(=O)c1cc(Cl)ccc1O)C(=O)Nc1ccc(C(F)(F)F)cc1 | > 617 | 4.82 (≈ 2 µg/mL) | 4.82 (≈ 2 µg/mL) | 4.82 (≈ 2 µg/mL) | 9.64 (≈ 4 µg/mL) | 2.41 (≈ 1 µg/mL) | 4.82 (≈ 2 µg/mL) | 38.6 (≈ 16 µg/mL) | 77.1 (≈ 32 µg/mL) | 77.1 (≈ 32 µg/mL)
12 | CC(C)[C@H](NC(=O)c1ccc(Cl)cc1O)C(=O)Nc1ccc(Br)cc1 | > 601 | 9.39 (≈ 4 µg/mL) | 9.39 (≈ 4 µg/mL) | 9.39 (≈ 4 µg/mL) | 18.8 (≈ 8 µg/mL) | 2.34 (≈ 0.996 µg/mL) | 9.39 (≈ 4 µg/mL) | 75.2 (≈ 32 µg/mL) | 150 (≈ 63.9 µg/mL) | 150 (≈ 63.9 µg/mL)
13 | CC(C)[C@H](NC(=O)c1ccc(Cl)cc1O)C(=O)Nc1ccc(Cl)c(Cl)c1 | > 615 | 38.5 (≈ 16 µg/mL) | 2.4 (≈ 0.998 µg/mL) | 2.4 (≈ 0.998 µg/mL) | 4.81 (≈ 2 µg/mL) | 1.2 (≈ 0.499 µg/mL) | 2.4 (≈ 0.998 µg/mL) | 77 (≈ 32 µg/mL) | 77 (≈ 32 µg/mL) | 77 (≈ 32 µg/mL)
14 | O=C(N[C@@H](Cc1ccccc1)C(=O)Nc1ccc(Cl)c(Cl)c1)c1ccc(Cl)cc1O | > 552 | 34.5 (≈ 16 µg/mL) | 1.07 (≈ 0.496 µg/mL) | 2.15 (≈ 0.997 µg/mL) | 2.15 (≈ 0.997 µg/mL) | 1.07 (≈ 0.496 µg/mL) | 1.07 (≈ 0.496 µg/mL) | 34.5 (≈ 16 µg/mL) | 138 (≈ 64 µg/mL) | 69 (≈ 32 µg/mL)
15 | Cc1ccc(NC(=O)c2cc(Cl)ccc2O)cc1 | 1.91 (≈ 0.5 µg/mL) | > 978 | > 978 | > 978 | > 978 | 30.6 (≈ 8 µg/mL) | > 978 | 30.6 (≈ 8 µg/mL) | 61.1 (≈ 16 µg/mL) | > 978
16 | Cc1ccc(NC(=O)[C@H](Cc2ccccc2)NC(=O)c2cc(Cl)ccc2O)cc1 | > 626 | > 626 | > 626 | > 626 | > 626 | > 626 | > 626 |  |  | 
17 | CC(C)[C@H](NC(=O)OCc1ccccc1)C(=O)Oc1ccc(Cl)cc1C(=O)Nc1ccccc1 | > 517 |  |  |  |  | > 517 | > 517 |  |  | 
18 | Cc1ccc(NC(=O)c2cc(Cl)ccc2OC(=O)[C@H](C)NC(=O)OCc2ccccc2)cc1 | 2.14 (≈ 0.999 µg/mL) |  |  |  |  | 7.13 (≈ 3.33 µg/mL) | 34.3 (≈ 16 µg/mL) | 17.1 (≈ 8 µg/mL) | 68.5 (≈ 32 µg/mL) | > 548
19 | Cc1ccc(NC(=O)c2cc(Cl)ccc2OC(=O)[C@@H](NC(=O)OCc2ccccc2)C(C)C)cc1 | 4.04 (≈ 2 µg/mL) |  |  |  |  | 32.3 (≈ 16 µg/mL) | 32.3 (≈ 16 µg/mL) | 129 (≈ 63.9 µg/mL) | 259 (≈ 128 µg/mL) | 259 (≈ 128 µg/mL)
20 | Cc1ccc(NC(=O)c2cc(Cl)ccc2OC(=O)[C@H](Cc2ccccc2)NC(=O)OCc2ccccc2)cc1 | 7.36 (≈ 4 µg/mL) |  |  |  |  | 29.5 (≈ 16 µg/mL) |  | 58.9 (≈ 32 µg/mL) | 118 (≈ 64.1 µg/mL) | 236 (≈ 128 µg/mL)
21 | Cc1ccc(NC(=O)[C@@H](NC(=O)c2cc(Cl)ccc2O)C(C)C)cc1 | 88.7 (≈ 32 µg/mL) | 88.7 (≈ 32 µg/mL) | 88.7 (≈ 32 µg/mL) | > 709 | > 709 | 22.2 (≈ 8 µg/mL) | 88.7 (≈ 32 µg/mL) | 88.7 (≈ 32 µg/mL) | 355 (≈ 128 µg/mL) | > 709
22 | CC(C)[C@H](NC(=O)OCc1ccccc1)C(=O)Oc1ccc(Cl)cc1C(=O)Nc1ccc(Br)cc1 | 0.89 (≈ 0.498 µg/mL) | 3.57 (≈ 2 µg/mL) | 1.78 (≈ 0.997 µg/mL) | 1.78 (≈ 0.997 µg/mL) | 3.57 (≈ 2 µg/mL) | 1.78 (≈ 0.997 µg/mL) | 3.57 (≈ 2 µg/mL) | 14.3 (≈ 8 µg/mL) | 14.3 (≈ 8 µg/mL) | 57.2 (≈ 32 µg/mL)
23 | O=C(N[C@@H](Cc1ccccc1)C(=O)Oc1ccc(Cl)cc1C(=O)Nc1ccc(Cl)c(Cl)c1)OCc1ccccc1 | 0.83 (≈ 0.496 µg/mL) | 1.67 (≈ 0.998 µg/mL) | 0.2 (≈ 0.12 µg/mL) | 0.2 (≈ 0.12 µg/mL) | 0.2 (≈ 0.12 µg/mL) | 0.41 (≈ 0.245 µg/mL) | 1.67 (≈ 0.998 µg/mL) | 13.4 (≈ 8 µg/mL) | 26.8 (≈ 16 µg/mL) | 26.8 (≈ 16 µg/mL)
24 | CC1(C)S[C@@H]2[C@H](NC(=O)[C@H](N)c3ccccc3)C(=O)N2[C@H]1C(=O)O [AMPICILLIN] | 1.43 (≈ 0.5 µg/mL) | < 0.72 | > 45.8 | > 45.8 | > 45.8 | > 45.8 | 5.72 (≈ 2 µg/mL) |  |  | 
25 | O=C(O)c1cn(C2CC2)c2cc(N3CCNCC3)c(F)cc2c1=O [CIPROFLOXACIN] |  |  | > 48.3 | > 48.3 | > 48.3 |  | > 48.3 |  |  | 
26 | NNC(=O)c1ccncc1 [ISONIAZID] |  |  |  |  |  |  |  |  | 467 (≈ 64 µg/mL) | 117 (≈ 16 µg/mL)
